Hits are enriched below; roughly 1.9% of the tested compounds scored in any of these assays.
M4 PAM – positive allosteric modulators of human muscarinic M4 receptor; P08173; CHO-K1 hM4/Gqi5, Fluo-8 calcium fluorescence, ACh EC20; 0% = ACh EC20, 100% = maximal ACh; activation, % at 3 µM; 360,000 tested, 0.4% active;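 active = activation above its plate's cutoff, the mean activation of sample wells plus 3 SD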
Target sequence (P08173 whole entry, looked up): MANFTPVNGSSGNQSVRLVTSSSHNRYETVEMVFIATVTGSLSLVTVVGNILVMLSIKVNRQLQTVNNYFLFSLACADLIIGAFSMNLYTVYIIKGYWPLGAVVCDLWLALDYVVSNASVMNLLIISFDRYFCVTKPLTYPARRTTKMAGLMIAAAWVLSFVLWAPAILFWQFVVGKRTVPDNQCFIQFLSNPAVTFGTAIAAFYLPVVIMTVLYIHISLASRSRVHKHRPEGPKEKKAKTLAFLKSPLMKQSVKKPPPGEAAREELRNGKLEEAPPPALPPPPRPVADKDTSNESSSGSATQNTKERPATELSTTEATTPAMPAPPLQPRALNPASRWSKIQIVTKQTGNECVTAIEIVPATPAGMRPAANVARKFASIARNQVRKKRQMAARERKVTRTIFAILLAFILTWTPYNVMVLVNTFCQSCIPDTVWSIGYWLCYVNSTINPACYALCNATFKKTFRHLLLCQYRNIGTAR
CHRM5 agonist – CHRM5 agonism in calcium assay | P08912 | CHO-K1 hM5 cells, Fluo-8 calcium fluorescence; 0% DMSO wells, 100% maximal acetylcholine response | activation, % at 3 µM | 360,000 tested, 0.19% active | AID 624037;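 active = activation above the run's mean over test compounds plus 3 SD, cut at about 23% in these data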;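 note: signal is peak over basal fluorescence ratio across the kinetic read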
M4 antag – blocks acetylcholine activation of human M4 receptor | P08173 | CHO-hM4 cells, ACh EC80, Fluo-8 calcium fluorescence | inhibition, % at 3 µM | 360,000 tested, 0.73% active | AID 624125;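 active = inhibition above its plate's cutoff, the mean inhibition of sample wells plus 3 SD, cut at about 27% in these data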;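 note: 0% = acetylcholine EC80 with DMSO and 100% = DMSO without agonist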
M4 ag – agonists of human muscarinic M4 receptor (CHRM4); P08173; CHO-K1 hM4/Gqi5, Fluo-8 calcium fluorescence; vehicle 0%, full acetylcholine response 100%; activation, % at 3 µM; 360,000 tested, 0.14% active; AID 624127;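 active = activation above the run mean over all test wells plus 3 SD, cut at about 32% in these data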;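 note: peak over basal fluorescence ratio per well then scaled between controls; 0% = DMSO wells and 100% = acetylcholine at EC100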
CHRM5 antagonist – blocks acetylcholine activation of human M5 receptor; CHO-hM5 cells, Fluo-8 calcium fluorescence, ACh EC80; inhibition, % at 3 µM; 360,000 tested, 0.59% active; AID 624040;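 active = inhibition above a per-plate cutoff, the mean of that plate's test compounds plus 3 SD, cut at about 27% in these data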;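 note: 0% = acetylcholine EC80 with DMSO and 100% = DMSO without agonist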
M5 PAM – potentiates acetylcholine response at human M5 receptor; CHO-K1 hM5, Fluo-8 calcium, ACh EC20 PAM; 0% = ACh EC20, 100% = ACh EC100; activation, % at 3 µM; 360,000 tested, 0.3% active; AID 624038;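 active = activation above the run cutoff, the mean activation of all test compounds plus 3 SD, cut at about 18% in these data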
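Test system: CHO-K1 hM5 cells / Doses: single-point, 3 µM nominal / Times: Post-acetylcholine fluorescence recording 140 s / Technique: Fluo-8 calcium fluorescence / Measure: Max/basal fluorescence ratio as % of EC20–EC100 ACh window / Benchmarks: low control EC20 acetylcholine (0%), high control EC100 acetylcholine (100%) / Replicates: one well per compound, no replicates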
* hit, by the source's call.

SMILES | M4 PAM | CHRM5 agonist | M4 antag | M4 ag | CHRM5 antagonist | M5 PAM
Cc1cc(C(=O)COC(=O)c2cc(Cl)ccc2N)c(C)n1Cc1ccco1 | 19.4* | 2.4 | 6.1 | 1.5 | 9.8 | -0.3
Cn1nnnc1SCCNC(=O)C1CCC(=O)N(Cc2ccc(Cl)cc2)C1 (stereo not drawn) | 8.5 | -0.7 | -7.6 | 0.1 | -18.4 | 19.4*
CN(C1CCCCC1)S(=O)(=O)c1ccc2c(c1)c(=O)c(C(=O)NCCCN1CCCC1)cn2C | -15.8 | -2.4 | 26.7* | 0.0 | 4.2 | -4.2
O=C(Nc1ccc2c(c1)OCO2)Nc1ccc(Br)cn1 | 41.3* | 0.9 | 4.4 | 5.8 | 8.6 | -3.0
CN(c1ccccc1)S(=O)(=O)c1cccc(NC(=O)CSc2nnc(N)s2)c1 | -13.6 | 3.9 | 11.1 | 13.4 | 16.5 | -17.4
CC(C)Cc1cc(CNC(=O)C2CCC(=O)N(Cc3cccc(C(F)(F)F)c3)C2)on1 (stereo not drawn) | -4.7 | -0.3 | 2.5 | 1.1 | 4.4 | -5.6
Cn1c(=O)n(-c2cccc(Cl)c2)c(=O)n1C | 21.1 | 1.1 | 39.9* | 1.4 | 3.4 | -0.1
CC(C)(C)C(=O)Nc1c2c(nn1-c1cccc(Cl)c1)CS(=O)(=O)C2 | 8.6 | -1.8 | -13.4 | 0.2 | -3.1 | 1.9
CN(Cc1ccccc1O)CC1CCCN(CCc2ccc(Cl)cc2)C1 (stereo not drawn) | -14.3 | -22.2 | 37.4* | 3.3 | 6.2 | -28.2
CC(Oc1ccccc1)c1ccnn1S(=O)(=O)c1ccccc1 (stereo not drawn) | 11.6 | -15.2 | -3.3 | -2.0 | 0.6 | 20.3*
Cc1noc(C)c1COc1ccc(CC(=O)NCCc2ccccn2)cc1 | -2.7 | -4.3 | 7.2 | 0.8 | -0.4 | 3.6
COC(=O)c1cn(-c2ccccc2)nc1-c1ccc(OC)c(OC)c1 | 5.3 | 6.0 | -23.6 | 4.6 | 11.9 | 19.2*
Oc1ccccc1/C=N/N1CCCCC1 | -3.4 | 5.0 | -0.2 | 0.5 | 29.8* | -8.5
CCCCCCCCN1N=N[C@H]2[C@H]1[C@@H]1C[C@H]2N(C(=O)OC(C)(C)C)O1 | -15.2 | -3.3 | 30.8* | 2.6 | 3.4 | -10.5
O=C(/C=C/NNC(=O)c1ccccc1O)c1ccccc1 | -3.0 | 1.3 | 6.4 | 5.5 | 4.4 | -0.3
Cc1sc(NC(=S)NC(=O)CCc2ccccc2)c(C(N)=O)c1C | 1.6 | -0.1 | 0.4 | 1.9 | 2.1 | 0.7
O=C1C2C3c4ccccc4C(c4ccccc43)[C@@H]2C(=O)N1c1ccccn1 (stereo partly drawn) | -6.3 | -2.6 | -3.3 | 1.4 | 4.4 | -0.9
Brc1ccccc1-c1nnc(COc2ncnc3ccccc23)o1 | -10.6 | 5.7 | 8.4 | 3.2 | 2.2 | 1.2
COc1ccc(CCNC(=O)CCCCC(=O)NCCc2ccc(OC)cc2)cc1 | -0.9 | -3.0 | 0.1 | -0.2 | 15.6 | -2.2
COc1cc(NC(=S)NCCN2CCOCC2)cc(OC)c1 | 22.8* | -0.7 | -8.5 | 0.5 | -2.2 | 6.5
CCOC(=O)Nc1ccc2c(c1)N(C(=O)CCN1CCN(C)CC1)c1ccccc1S2 | -5.7 | -5.0 | 5.3 | 0.6 | -3.8 | -4.7
COC(=O)NC(NC(=S)Nc1cccc(C)c1)C(Cl)(Cl)Cl (stereo not drawn) | -8.6 | 0.4 | 5.0 | 2.2 | 3.9 | -7.3
COc1cccc(C(=O)OCCN2CCCCC2)c1 | 1.8 | -7.4 | 0.6 | 1.1 | 30.1* | 1.6
CCOc1ccccc1Oc1c(C)oc2c(CN3CCN(CCO)CC3)c(O)ccc2c1=O | 2.2 | 0.7 | -4.9 | 1.4 | -6.0 | 9.9
O=C1C2CCCCC2C(=O)N1c1ccc(NC2CCN(Cc3ccccc3)CC2)c([N+](=O)[O-])c1 (stereo not drawn) | -40.3 | -19.4 | 15.6 | 0.8 | 31.8* | -22.7
SMILES | M4 PAM | CHRM5 agonist | M4 antag | M4 ag | CHRM5 antagonist | M5 PAM
COc1ccccc1N1CCN(Cc2cn[nH]c2-c2ccc(F)cc2)CC1 | 17.4 | 40.0* | 8.8 | 24.0 | 6.7 | -7.6
CNc1nc(NCc2ccc(C)cc2C)c2sccc2n1 | -5.8 | 4.8 | 0.7 | 7.0 | 12.0 | -7.5
CC(C)C[C@H]1CNC(=S)N1CC1CCN(CC2CCCC2)CC1 | -5.8 | -3.0 | -7.1 | 0.5 | -3.1 | -14.7
O=Cc1ccc(-n2cncn2)cc1 | -3.7 | -1.0 | 9.1 | 2.1 | 18.4 | -5.4
OCC1CCCN(c2nc(CN3CCCCC3)nc3scc(-c4ccccc4)c23)C1 (stereo not drawn) | -16.9 | -9.8 | 9.1 | 1.9 | -0.6 | -8.3
O=C(NC1CCCC1)C(C1CC1)n1c(C2CCCC2)nc2ccccc21 (stereo not drawn) | 6.5 | -0.9 | -20.8 | 1.4 | 4.8 | -0.2
CC1C(C#N)=C(N)OC2=C1C(=O)CCC2 (stereo not drawn) | -7.0 | -0.5 | -5.6 | 0.4 | -4.4 | 1.6
Cc1c(NC(=O)c2cc(-c3cccs3)nc3ccccc23)c(=O)n(-c2ccccc2)n1C | -11.9 | 4.3 | 20.1 | 12.8 | 27.1* | -19.3
CCOC(=O)Nc1ccc2c(c1)N(C(=O)CN(CC)CC)c1ccccc1CC2 | -12.3 | -26.8 | 31.9* | -0.8 | 3.2 | -26.3
CCOc1ccc(C2C(C#N)=C(N)Oc3cc(C)n(Cc4ccco4)c(=O)c32)cc1OC (stereo not drawn) | -6.4 | 0.8 | 3.3 | 0.2 | -4.2 | 0.2
COc1ccc(C(=O)OCC(=O)NC(=O)Nc2ccccc2F)c(OC)c1 | 21.5* | 1.2 | 9.1 | 0.4 | 14.1 | -7.8
CCOC(=O)N1CCN(C(=O)c2ccccc2NC(=O)COc2ccccc2C)CC1 | -2.3 | 2.7 | 1.1 | 12.3 | 5.6 | -6.9
C=CCSc1nnc2nc3c(nn12)c1cc(C)ccc1n3CC=C | 9.8 | -1.8 | -20.6 | 1.4 | -11.2 | 40.5*
CC1(C(=O)NS(=O)(=O)c2ccc(Cl)cc2)CCN1C(=O)Cc1ccc(Cl)cc1Cl (stereo not drawn) | -0.6 | 3.4 | 10.8 | 0.1 | 6.5 | -2.0
COCCNc1nc(NCc2ccccc2OC)c2sccc2n1 | -1.0 | 2.3 | -16.4 | 13.9 | 4.1 | -9.6
CS(=O)(=O)c1ccc2nc(NC(=O)c3ccc(Cn4cc(Br)cn4)o3)sc2c1 | -8.5 | 1.8 | 5.2 | 13.7 | 27.7* | -11.1
CC1CCC(NS(=O)(=O)c2ccc(N3CCCC3=O)cc2)CC1 (stereo not drawn) | -12.8 | 8.1 | 32.0* | 30.6 | 16.9 | 13.7
CC(C)(C)c1ccc(NC(=O)Nc2ccc(F)cc2)cc1 | -20.4 | 1.8 | 51.5* | 31.3 | 78.7* | -16.2
O=C(c1ccccc1)c1ccccc1N1C(=O)C=CC1=O | -40.5 | 4.1 | 71.8* | 8.6 | 6.2 | 3.3
S=C(c1ccc(-c2ccc(Cl)cc2Cl)o1)N1CCCCC1 | -8.3 | -5.7 | 5.4 | -1.1 | -9.8 | 6.4
NC(=O)c1nsc(C(=O)N(c2ccccc2)C(C(=O)NCc2ccc(F)cc2)c2ccc(O)cc2)c1N (stereo not drawn) | -17.6 | 3.5 | 30.6* | 30.7 | 13.9 | -9.0
COc1ccc(C2NCCc3c2[nH]c2ccccc32)cc1CSc1nc2ccccc2s1 (stereo not drawn) | -12.3 | -2.9 | 31.7* | 9.0 | 4.4 | -4.1
O=C(Sc1cccc2cccnc12)c1ccccc1Br | -6.4 | -3.8 | 38.6* | 3.6 | 26.8 | -1.7

Compound activity as filed in PubChem BioAssay.
